Source: ChEMBL document CHEMBL1240339, “Raft nanodomains contribute to Akt/PKB plasma membrane recruitment and activation” (Nat Chem Biol, 2008)
“And” between values parts separate entries of the source, which are not always exact repeats. Identical values can stand only once. The source made the active and inactive calls. The rule behind the calls is not given here.

Tests used:
Assay type in all cases: cell-based
COS-7 [1] = test: Inhibition of squalene synthase in african green monkey COS7 cells assessed as of cholesterol level at 5 uM after 14 to 18 hrs by fluorescence correlation spectroscopy relative to control; set-up: scale not given: the % may be the effect or the level left; conditions: Chlorocebus aethiops
Mus musculus [2] = species on record: Mus musculus; test: Inhibition of CD-28 triggered Ras/MAPK in mouse DWT6.11 cells by immunoblotting analysis
In short: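 DWT6.11 cells were pretreated with myriocin (25 µM, 48 h in complete medium, then serum-starved 14–18 h). They were stimulated or not with CD28 monoclonal antibody. The Ras/MAPK pathway was read as ERK phosphorylation by immunoblotting.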

COS-7 [3] = test: Inhibition of squalene synthase in african green monkey COS7 cells assessed as cholesterol level at 5 uM after 14 to 18 hrs by fluorescence correlation spectroscopy relative to control; set-up: scale not given: the % may be the effect or the level left; conditions: Chlorocebus aethiops
[4] = biological target: T1, Squalene synthase (Homo sapiens) (UniProt P37268); test: Inhibition of squalene synthase in human Jurkat JA16 cells assessed as cholesterol level at 5 uM after 14 to 18 hrs by fluorescence correlation spectroscopy relative to control; set-up: scale not given: the % may be the effect or the level left
T1 sequence (whole entry): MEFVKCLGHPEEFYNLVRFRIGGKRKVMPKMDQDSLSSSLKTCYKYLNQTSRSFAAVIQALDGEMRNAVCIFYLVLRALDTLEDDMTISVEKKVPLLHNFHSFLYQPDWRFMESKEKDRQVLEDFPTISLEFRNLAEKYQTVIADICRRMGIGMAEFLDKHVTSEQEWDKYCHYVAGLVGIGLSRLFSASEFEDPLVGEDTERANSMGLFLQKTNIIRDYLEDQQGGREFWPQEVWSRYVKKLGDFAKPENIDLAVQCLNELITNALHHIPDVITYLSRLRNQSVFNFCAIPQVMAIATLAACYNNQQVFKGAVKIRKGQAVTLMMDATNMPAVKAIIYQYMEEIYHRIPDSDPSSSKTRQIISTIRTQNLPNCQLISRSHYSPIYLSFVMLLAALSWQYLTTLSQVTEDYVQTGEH

Jurkat [5] = test: Inhibition of serine palmitoyltransferase in human Jurkat JA16 cells assessed as sphingomyelin level at 5 uM after 14 to 18 hrs by fluorescence correlation spectroscopy relative to control; set-up: scale not given: the % may be the effect or the level left
[6] = biological target: T2, Squalene synthase (Mus musculus) (UniProt P53798); test: Inhibition of squalene synthase in mouse DWT6.11 cells assessed as sphingomyelin level at 5 uM after 14 to 18 hrs by fluorescence correlation spectroscopy relative to control; set-up: scale not given: the % may be the effect or the level left
T2 sequence (whole entry): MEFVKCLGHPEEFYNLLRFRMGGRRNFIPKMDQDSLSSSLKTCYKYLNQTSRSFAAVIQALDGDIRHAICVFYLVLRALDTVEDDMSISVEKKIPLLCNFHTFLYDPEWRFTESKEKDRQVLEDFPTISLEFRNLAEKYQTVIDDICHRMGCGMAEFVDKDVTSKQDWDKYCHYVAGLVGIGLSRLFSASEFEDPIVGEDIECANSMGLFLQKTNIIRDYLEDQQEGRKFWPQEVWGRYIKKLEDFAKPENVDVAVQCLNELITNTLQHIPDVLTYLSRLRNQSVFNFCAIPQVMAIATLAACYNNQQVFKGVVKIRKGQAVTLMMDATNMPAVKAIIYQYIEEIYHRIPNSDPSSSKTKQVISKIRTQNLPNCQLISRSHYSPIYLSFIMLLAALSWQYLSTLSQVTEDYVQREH

[7] = biological target: T2, Squalene synthase (Mus musculus); test: Inhibition of squalene synthase in mouse DWT6.11 cells assessed as cholesterol level at 5 uM after 14 to 18 hrs by fluorescence correlation spectroscopy relative to control; set-up: scale not given: the % may be the effect or the level left
Mus musculus [8] = species on record: Mus musculus; test: Inhibition of serine palmitoyltransferase in mouse DWT6.11 cells assessed as sphingomyelin level at 25 uM after 14 to 18 hrs by fluorescence correlation spectroscopy relative to control; set-up: scale not given: the % may be the effect or the level left
Mus musculus [9] = species on record: Mus musculus; test: Inhibition of serine palmitoyltransferase in mouse DWT6.11 cells assessed as cholesterol level at 25 uM after 14 to 18 hrs by fluorescence correlation spectroscopy relative to control; set-up: scale not given: the % may be the effect or the level left
[10] = biological target: RAC-alpha serine/threonine-protein kinase (Mus musculus) (UniProt P31750); test: Inhibition of CD-28 triggered Akt phosphorylation in mouse DWT6.11 cells assessed as enzyme phosphorylation at Thr308 by immunoblotting relative to control; conditions: concentration not given here
In short: (§1)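 DWT6.11 mouse T cells were given 25 µM myriocin for 48 h in complete medium, then serum-starved 14–18 h with 25 µM myriocin, then stimulated with CD28 monoclonal antibody. Akt Thr308 and Ser473 phosphorylation induction was quantified by immunoblotting as % of untreated cells, mean ± s.d., n = 3.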

[11] = biological target: T1, Squalene synthase (Homo sapiens); test: Inhibition of squalene synthase in human Jurkat JA16 cells assessed as cholesterol level at 25 uM after 14 to 18 hrs by fluorescence correlation spectroscopy relative to control; set-up: scale not given: the % may be the effect or the level left
[12] = biological target: RAC-alpha serine/threonine-protein kinase (Mus musculus) (UniProt P31750); test: Inhibition of CD-28 triggered Akt phosphorylation in mouse DWT6.11 cells assessed as enzyme phosphorylation at Ser473 by immunoblotting relative to control; conditions: concentration not given here; in short: as §1
Jurkat [13] = test: Inhibition of serine palmitoyltransferase in human Jurkat JA16 cells assessed as sphingomyelin level at 25 uM after 14 to 18 hrs by fluorescence correlation spectroscopy relative to control; set-up: scale not given: the % may be the effect or the level left
COS-7 [14] = test: Inhibition of serine palmitoyltransferase in african green monkey COS7 cells assessed as cholesterol level at 10 uM after 14 to 18 hrs by fluorescence correlation spectroscopy relative to control; set-up: scale not given: the % may be the effect or the level left; conditions: Chlorocebus aethiops
COS-7 [15] = test: Inhibition of serine palmitoyltransferase in african green monkey COS7 cells assessed as sphingomyelin level at 10 uM after 14 to 18 hrs by fluorescence correlation spectroscopy relative to control; set-up: scale not given: the % may be the effect or the level left; conditions: Chlorocebus aethiops
Jurkat [16] = test: Inhibition of serine palmitoyltransferase in human Jurkat JA16 cells assessed as lateral diffusion of the outer membrane leaflet-linked FL-PE nanodomain at 25 uM after 14 to 18 hrs by fluorescence correlation spectroscopy

Chain of RAC-alpha serine/threonine-protein kinase (Mus musculus) (P31750 whole entry): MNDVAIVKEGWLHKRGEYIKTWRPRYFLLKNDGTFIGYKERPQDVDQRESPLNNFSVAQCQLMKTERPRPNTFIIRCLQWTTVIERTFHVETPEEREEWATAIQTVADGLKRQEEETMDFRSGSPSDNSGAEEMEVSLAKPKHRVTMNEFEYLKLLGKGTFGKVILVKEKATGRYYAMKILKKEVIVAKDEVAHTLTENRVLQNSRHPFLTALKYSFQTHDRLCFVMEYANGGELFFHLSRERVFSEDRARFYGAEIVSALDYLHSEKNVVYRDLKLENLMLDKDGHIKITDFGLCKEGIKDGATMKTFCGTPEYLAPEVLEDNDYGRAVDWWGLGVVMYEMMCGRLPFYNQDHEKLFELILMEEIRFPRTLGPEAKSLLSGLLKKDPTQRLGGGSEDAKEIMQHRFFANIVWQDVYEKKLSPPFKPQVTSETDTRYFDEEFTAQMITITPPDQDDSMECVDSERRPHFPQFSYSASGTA

Row | Activity [4] | Activity [6] | Activity [7] | Compound | Activity (COS-7 [1]) | inhibition (Mus musculus [2]) | Activity (COS-7 [3]) | Activity (Jurkat [5]) | Activity (Mus musculus [8]) | Activity (Mus musculus [9]) | inhibition [10] | Activity [11] | inhibition [12] | Activity (Jurkat [13]) | Activity (COS-7 [14]) | Activity (COS-7 [15]) | Activity (Jurkat [16])
1 | 81% | 103% | 64% | C=C(CC[C@]12O[C@H](C(=O)O)[C@@](O)(C(=O)O)[C@](C(=O)O)(O1)[C@H](OC(=O)/C=C/[C@@H](C)C[C@@H](C)CC)[C@H]2O)[C@@H](OC(C)=O)[C@H](C)Cc1ccccc1 | 90% | inactive | 73% | 97% | – | – | – | – | – | – | – | – | –
2 | – | – | – | CCCCCCC(=O)CCCCCC/C=C/C[C@@H](O)[C@H](O)[C@@](N)(CO)C(=O)O | – | inactive | – | – | 24% | 98% | 50.8% | 97% | 51.2% | 28% | 92% | 30% | 0.9 ms and 0.8 um2/s
